Experimental data reported in ChEMBL document CHEMBL2346663 (J Med Chem, 2013).

Assays:
[1] = target: Sodium-dependent serotonin transporter (Homo sapiens, UniProt P31645); experiment: Inhibition of serotonin reuptake at human SERT expressed in HEK293 cells coexpressing macrophage scavenger receptor; type: cell-based
Summary of the method: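 HEK-293 MSR cells grown in DMEM with 10% FCS, penicillin/streptomycin and 6 µg/mL Geneticin at 37 °C and 5% CO2. Cells transfected with a pcDNA3.1 human SERT plasmid and assayed for [3H]5-HT uptake.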

[2] = organism: Homo sapiens; experiment: Selectivity ratio of Ki for human SERT to IC50 for human recombinant MPO-mediated LDL oxidation
Summary of the method: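 Ratio of two measured values. Recombinant human MPO (1 µg/mL) oxidised LDL (1000 µg/mL) in PBS pH 7.2 with 4 mM HCl and 100 µM H2O2 at 37 °C for 5 min. Oxidised LDL was detected by ELISA with Mab AG9 at 405 nm to give the IC50. hSERT was transiently expressed in HEK-293 MSR cells and assayed by [3H]5-HT uptake.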

[3] = target: T1, Myeloperoxidase (Homo sapiens, UniProt P05164); experiment: Inhibition of human recombinant MPO-mediated LDL oxidation after 5 mins by ELISA
T1 sequence (P05164 whole entry): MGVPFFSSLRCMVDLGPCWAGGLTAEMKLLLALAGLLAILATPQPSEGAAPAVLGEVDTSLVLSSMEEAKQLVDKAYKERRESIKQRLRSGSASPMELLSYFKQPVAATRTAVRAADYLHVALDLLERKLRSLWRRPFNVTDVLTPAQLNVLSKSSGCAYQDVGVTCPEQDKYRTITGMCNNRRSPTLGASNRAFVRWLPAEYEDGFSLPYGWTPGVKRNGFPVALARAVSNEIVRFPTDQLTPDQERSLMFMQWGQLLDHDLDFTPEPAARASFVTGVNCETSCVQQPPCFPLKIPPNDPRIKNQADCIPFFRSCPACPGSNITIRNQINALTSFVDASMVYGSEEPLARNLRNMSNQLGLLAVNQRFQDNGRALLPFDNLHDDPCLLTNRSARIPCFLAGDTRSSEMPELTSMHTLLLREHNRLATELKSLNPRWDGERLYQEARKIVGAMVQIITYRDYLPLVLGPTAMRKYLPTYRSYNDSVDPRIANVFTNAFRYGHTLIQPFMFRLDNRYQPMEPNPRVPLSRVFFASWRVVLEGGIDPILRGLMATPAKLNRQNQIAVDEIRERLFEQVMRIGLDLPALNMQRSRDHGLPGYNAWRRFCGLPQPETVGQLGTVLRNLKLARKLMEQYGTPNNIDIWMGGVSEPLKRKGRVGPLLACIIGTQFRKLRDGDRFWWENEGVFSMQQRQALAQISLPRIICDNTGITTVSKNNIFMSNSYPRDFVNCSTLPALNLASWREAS
Summary of the method: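 Recombinant MPO (1 µg/mL) with human plasma LDL (1000 µg/mL; ultracentrifuged fraction 1.019–1.067 g/mL, desalted in PBS) in PBS pH 7.2 with 4 mM HCl and test compound at several concentrations. Reaction started with 100 µM H2O2 at 37 °C and stopped after 5 min on ice. Oxidized LDL read by ELISA: 200 ng/well LDL coated, Mab AG9 antibody, alkaline phosphatase anti-mouse IgG, p-nitrophenyl phosphate, A405 corrected at 655 nm.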

[4] = target: T1, Myeloperoxidase; experiment: Inhibition of human recombinant MPO-mediated taurine chlorination after 5 mins by microplate assay; type: single protein
Summary of the method: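 Recombinant MPO (40 nM) in 10 mM phosphate pH 7.4 with 300 mM NaCl and 15 mM taurine, inhibitor up to 20 µM, 37 °C. Started with H2O2 (100 µM), stopped after 5 min with catalase. Taurine chloramine measured with thionitrobenzoic acid at 412 nm. IC50 taken from the absorbance–concentration curve; no H2O2 set as 100% inhibition, no inhibitor as 0%.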

[5] = system: Rattus norvegicus; experiment: Toxicity in Wistar Han rat at 10 mg/kg, ip; type: organism-based; design: dose 10 mg/kg, route intraperitoneal; details: in vivo
Summary of the method: (§1)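 Male Wistar Han rats (~285 g), 3 per group, given one i.p. dose in 2 ml alcohol/water 1:3 (v/v); vehicle-only controls. Doses were 10 or 100 mg/kg, or 1, 10 or 100 mg/kg, depending on the compound. Clinical signs recorded daily. Rats killed by exsanguination after 4 days, with gross organ examination at necropsy.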

[6] = system: Rattus norvegicus; experiment: Toxicity in Wistar Han rat assessed as occurrence of piloerection at 100 mg/kg, ip after 48 hrs; type: organism-based; design: dose 100 mg/kg, route intraperitoneal; details: in vivo; summary of the method: as §1
[7] = system: Rattus norvegicus; experiment: Toxicity in Wistar Han rat assessed as mortality at 10 to 100 mg/kg, ip after 4 days; type: organism-based; design: dose 10-100 mg/kg, route intraperitoneal; details: in vivo, 96 h
[8] = system: Rattus norvegicus; experiment: Toxicity in Wistar Han rat assessed as paralysis of hind limbs at 100 mg/kg, ip after 48 hrs; type: organism-based, Hindlimb; design: dose 100 mg/kg, route intraperitoneal; details: in vivo; summary of the method: as §1
[9] = system: Rattus norvegicus; experiment: Toxicity in Wistar Han rat assessed as occurrence of macroscopic liver lesions at 100 mg/kg, ip by necropsic analysis; type: organism-based; design: dose 100 mg/kg, route intraperitoneal; details: in vivo; summary of the method: as §1
[10] = system: Rattus norvegicus; experiment: Toxicity in Wistar Han rat assessed as occurrence of piloerection at 100 mg/kg, ip after 24 hrs; type: organism-based; design: dose 100 mg/kg, route intraperitoneal; details: in vivo; summary of the method: as §1
[11] = system: Rattus norvegicus; experiment: Toxicity in Wistar Han rat assessed as macroscopic heart lesions at 1 to 100 mg/kg, ip by necropsic analysis; type: organism-based; design: dose 1-100 mg/kg, route intraperitoneal; details: in vivo
Summary of the method: (§2)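 Male Wistar Han rats (~285 g), 3 per group, received a single i.p. dose of 1, 10 or 100 mg/kg in alcohol/water 1:3 (v/v), with vehicle controls. Clinical signs were recorded daily. After 4 days, rats were killed by exsanguination, and liver, kidney, heart and muscle were examined grossly at necropsy.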

[12] = system: Rattus norvegicus; experiment: Toxicity in Wistar Han rat at 1 to 10 mg/kg, ip; type: organism-based; design: dose 1-10 mg/kg, route intraperitoneal; details: in vivo
Summary of the method: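 Male Wistar Han rats (~285 g), 3 per group, received a single i.p. injection of 1 or 10 mg/kg in alcohol/water 1:3 (v/v), with vehicle controls. Physical and clinical signs were recorded daily for 4 days, followed by exsanguination and gross necropsy.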

[13] = system: Rattus norvegicus; experiment: Toxicity in Wistar Han rat assessed as macroscopic kidney lesions at 1 to 100 mg/kg, ip by necropsic analysis; type: organism-based; design: dose 1-100 mg/kg, route intraperitoneal; details: in vivo; summary of the method: as §2
[14] = system: Rattus norvegicus; experiment: Toxicity in Wistar Han rat assessed as mortality at 1 to 100 mg/kg, ip; type: organism-based; design: dose 1-100 mg/kg, route intraperitoneal; details: in vivo
[15] = system: Rattus norvegicus; experiment: Toxicity in Wistar Han rat assessed as macroscopic liver lesions at 1 to 100 mg/kg, ip by necropsic analysis; type: organism-based; design: dose 1-100 mg/kg, route intraperitoneal; details: in vivo; summary of the method: as §2
[16] = system: Rattus norvegicus; experiment: Toxicity in Wistar Han rat assessed as macroscopic muscle lesions at 1 to 100 mg/kg, ip by necropsic analysis; type: organism-based, Muscle tissue; design: dose 1-100 mg/kg, route intraperitoneal; details: in vivo; summary of the method: as §2
[17] = system: Rattus norvegicus; experiment: Toxicity in Wistar Han rat assessed as prostarted posture at 100 mg/kg, ip after 24 hrs; type: organism-based; design: dose 100 mg/kg, route intraperitoneal; details: in vivo; summary of the method: as §1

Sequence of Sodium-dependent serotonin transporter (P31645 whole entry): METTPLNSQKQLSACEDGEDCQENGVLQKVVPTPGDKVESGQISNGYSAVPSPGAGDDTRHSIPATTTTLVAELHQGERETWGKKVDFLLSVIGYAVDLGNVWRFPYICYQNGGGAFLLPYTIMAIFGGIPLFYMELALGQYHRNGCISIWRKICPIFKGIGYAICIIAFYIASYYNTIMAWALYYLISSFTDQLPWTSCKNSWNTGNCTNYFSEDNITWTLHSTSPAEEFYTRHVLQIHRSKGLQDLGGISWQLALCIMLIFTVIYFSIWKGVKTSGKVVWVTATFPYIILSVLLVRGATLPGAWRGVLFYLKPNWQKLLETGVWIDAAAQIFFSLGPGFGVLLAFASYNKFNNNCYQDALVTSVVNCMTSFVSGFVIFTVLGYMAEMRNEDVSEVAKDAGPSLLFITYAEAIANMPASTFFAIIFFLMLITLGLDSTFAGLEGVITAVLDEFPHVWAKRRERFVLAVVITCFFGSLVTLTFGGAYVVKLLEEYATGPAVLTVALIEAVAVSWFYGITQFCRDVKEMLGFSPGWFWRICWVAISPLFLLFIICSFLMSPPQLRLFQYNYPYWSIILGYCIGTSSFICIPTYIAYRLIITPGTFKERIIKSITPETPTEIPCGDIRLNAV

SMILES	Ki ([1]; read-out: Ki) [nM]	Ratio [2]	IC50 ([3]; read-out: IC50) [nM]	IC50 ([4]; read-out: IC50) [nM]	further results
NCCCCc1c[nH]c2c(F)cccc12	8	1.3	–	–	–
NCCCc1c[nH]c2c(F)cccc12	24	1	26	24	–
N#CCCCc1c[nH]c2ccc(C(=O)O)cc12	–	–	–	–	IC50 [3]: Not Active; IC50 [4]: Not Active; Ki ([1]; hek293): Not Active
NCCSCCc1c[nH]c2c(F)cccc12	24	8	–	–	Activity [5]: Non-toxic; Activity [6]: Toxic; Activity [7]: Non-toxic; Activity [8]: Toxic; Activity [9]: Toxic
NCCc1c[nH]c2ccc(O)cc12 [SEROTONIN]	–	–	–	–	IC50 [4]: Not Active
CCCc1c[nH]c2ccc(F)cc12	–	–	> 100	> 100	Ki ([1]; hek293): Not Active
N#CSCCCc1c[nH]c2ccc(F)cc12	–	42	–	–	–
N[C@@H](Cc1ccc(O)cc1)C(=O)O [TYROSINE]	–	–	–	–	IC50 [4]: Not Active
NCCSCCCc1c[nH]c2c(F)cccc12	539	–	> 100	> 100	–
OCCNCCCc1c[nH]c2ccc(F)cc12	62	6.2	43	10	–
CCSCCCc1c[nH]c2ccc(F)cc12	–	–	> 100	> 100	Ki ([1]; hek293): Not Active
CCN(CCc1c[nH]c2ccc(F)cc12)S(C)(=O)=O	–	12	–	–	–
N#CCCCc1c[nH]c2ccc(F)cc12	184	2.9	72	63	–
CCNC(=O)CCCc1c[nH]c2ccc(F)cc12	–	–	243	182	–
NCCSCCCc1c[nH]c2ccc(F)cc12	0.9	0.02	–	35	–
Fc1ccc2[nH]cc(CCCN3CCN(c4ccccc4)CC3)c2c1	36	1.6	60	22	–

SMILES	Ki ([1]; read-out: Ki) [nM]	Ratio [2]	IC50 ([3]; read-out: IC50) [nM]	IC50 ([4]; read-out: IC50) [nM]	further results
NC(=O)CCCc1c[nH]c2ccc(F)cc12	–	35	–	18	Activity [10]: Toxic; Activity [11]: Non-toxic; Activity [12]: Non-toxic; Activity [13]: Non-toxic; Activity [14]: Non-toxic; Activity [15]: Non-toxic; Activity [16]: Non-toxic; Activity [17]: Toxic
NCCCc1c[nH]c2ccc(C(=O)O)cc12	–	–	–	–	IC50 [3]: Not Active; IC50 [4]: Not Active; Ki ([1]; hek293): Not Active
NCCc1c[nH]c2ccccc12 [TRYPTAMINE]	–	–	–	770	–
NC(=O)CCc1c[nH]c2c(F)cccc12	–	–	64	271	–
NCCCCc1c[nH]c2ccc(C(=O)O)cc12	–	–	–	–	IC50 [3]: Not Active; IC50 [4]: Not Active; Ki ([1]; hek293): Not Active
NCC(N)CCc1c[nH]c2ccc(F)cc12 (stereo not given)	12	0.2	26	60	–
NC(=O)CCc1c[nH]c2ccc(F)cc12	–	–	34	132	–
CCN(CCCc1c[nH]c2ccc(F)cc12)S(C)(=O)=O	12	0.3	–	37	–
OCCNCCc1c[nH]c2ccc(F)cc12	10	1	31	10	–
CCSCCc1c[nH]c2ccc(F)cc12	–	–	> 100	> 100	Ki ([1]; hek293): Not Active
Fc1ccc2[nH]cc(CCCNCc3ccccc3)c2c1	53	4.1	30	13	–
NC(=O)CCCCc1c[nH]c2c(F)cccc12	–	–	44	34	–
NCCc1c[nH]c2c(F)cccc12	29	1	28	29	–
NC(=O)CCCCc1c[nH]c2ccc(F)cc12	–	–	43	39	–
NCCSCCc1c[nH]c2ccc(F)cc12	2.3	0.6	–	–	–
